Tests used:
[1] = molecular target: T1, Transient receptor potential cation channel subfamily A member 1 (Homo sapiens, UniProt O75762); experiment: Antagonist activity at human TRPA1 expressed in tetracycline-inducible T-REx expression system transfected CHO cells assessed as inhibition of AITC-induced Ca2+ influx preincubated for 2 mins followed by AITC addition measured for 2 mins by Fluo-4 dye based FLIPR assay; assay type: cell-based
[2] = Apparent intrinsic clearance in rat liver microsomes; assay type: ADME; details: read-out: CLH(app)
[3] = molecular target: T2, Transient receptor potential cation channel subfamily A member 1 (Rattus norvegicus, UniProt Q6RI86); experiment: Agonist activity at rat TRPA1 expressed in tetracycline-inducible T-REx expression system transfected CHO cells assessed as increase in Ca2+ influx measured for 2 mins by Fluo-4 dye based FLIPR assay; assay type: cell-based
Outline: (§1)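 FLIPR Tetra Ca2+ flux with Fluo-4 NW dye plus probenecid. Cells were seeded 24 h ahead in medium with […]. Dye loading ran 30 min at 37 °C, then 30 min at RT. Compound was added and agonist signal read for 2 min. Data were expressed as POC of DMSO (low) vs saturating AITC (high: 15 μM human, 200 μM rat) and fitted to a four-parameter equation.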

[4] = molecular target: Transient receptor potential cation channel subfamily V member 3 (Rattus norvegicus); experiment: Antagonist activity at rat TRPV3 expressed in tetracycline-inducible T-REx expression system transfected CHO cells assessed as inhibition of […]-induced Ca2+ influx preincubated for 1 min followed by […] addition measured for 1 min by luminescence assay
[5] = molecular target: T2, Transient receptor potential cation channel subfamily A member 1; experiment: Antagonist activity at rat TRPA1 expressed in tetracycline-inducible T-REx expression system transfected CHO cells assessed as inhibition of AITC-induced Ca2+ influx preincubated for 2 mins followed by AITC addition measured for 2 mins by Fluo-4 dye based FLIPR assay; assay type: cell-based
[6] = molecular target: T2, Transient receptor potential cation channel subfamily A member 1; experiment: Antagonist activity at rat TRPA1 expressed in tetracycline-inducible T-REx expression system transfected CHO cells assessed as inhibition of AITC-induced 45Ca2+ uptake preincubated for 1 min followed by AITC addition measured after 12 mins; assay type: cell-based
[7] = molecular target: T1, Transient receptor potential cation channel subfamily A member 1; experiment: Agonist activity at human TRPA1 expressed in tetracycline-inducible T-REx expression system transfected CHO cells by 45Ca2+ uptake assay; assay type: cell-based
[8] = molecular target: Transient receptor potential cation channel subfamily V member 1 (Homo sapiens, UniProt Q8NER1); experiment: Antagonist activity at human TRPV1 expressed in CHO cells assessed as inhibition of capsaicin-induced Ca2+ influx preincubated for 2.5 mins followed by capsaicin addition measured for 1 min by luminescence assay; assay type: cell-based
[9] = molecular target: T1, Transient receptor potential cation channel subfamily A member 1; experiment: Agonist activity at human TRPA1 expressed in tetracycline-inducible T-REx expression system transfected CHO cells assessed as increase in Ca2+ influx measured for 2 mins by Fluo-4 dye based FLIPR assay; assay type: cell-based; outline: as §1
[10] = Apparent intrinsic clearance in human liver microsomes; assay type: ADME; details: read-out: CLH(app)
[11] = molecular target: T2, Transient receptor potential cation channel subfamily A member 1; experiment: Agonist activity at rat TRPA1 expressed in tetracycline-inducible T-REx expression system transfected CHO cells by 45Ca2+ uptake assay; assay type: cell-based
[12] = molecular target: T1, Transient receptor potential cation channel subfamily A member 1; experiment: Antagonist activity at human TRPA1 expressed in tetracycline-inducible T-REx expression system transfected CHO cells assessed as inhibition of AITC-induced 45Ca2+ uptake preincubated for 1 min followed by AITC addition measured after 12 mins; assay type: cell-based
[13] = Fraction unbound in rat plasma; assay type: ADME, cell-free
[14] = tested on: Liver microsome; experiment: Drug metabolism in human liver microsomes assessed as 3-((3-(2-(4-Chlorophenyl)-2-hydroxyethyl)-1,2,4-oxadiazol-5-yl)-methyl)pyrido[2,3-d]pyrimidin-4(3H)-one formation; assay type: ADME
[15] = tested on: Liver microsome; experiment: Drug metabolism in rat liver microsomes assessed as 3-((3-(2-(4-Chlorophenyl)-2-hydroxyethyl)-1,2,4-oxadiazol-5-yl)-methyl)pyrido[2,3-d]pyrimidin-4(3H)-one formation; assay type: ADME
[16] = Clearance in rat at 0.5 mg/kg, iv as single dose; assay type: ADME, organism-based; details: in vivo
[17] = Half life in rat at 0.5 mg/kg, iv administered as single dose; assay type: ADME, organism-based; details: in vivo
Outline: (§2)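 Single intravenous dose of 0.5 mg/kg given to rats, formulated in 100% DMSO.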

[18] = Volume of distribution at steady state in rat at 0.5 mg/kg, iv as single dose; assay type: ADME, organism-based; details: in vivo, read-out: Vdss; outline: as §2
[19] = AUC (infinity) in rat at 10 mg/kg, po; assay type: ADME, organism-based; design: dose 10 mg/kg, time infinity, route oral; details: in vivo
Outline: (§3)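 Rat oral PK at 30 mg/kg (10 mg/kg for one analogue) in 1% Tween 80/2% HPMC/97% water with methanesulfonic acid, pH 2.2.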

[20] = tested on: Rattus norvegicus; experiment: fCmax in rat at 10 mg/kg, po; assay type: ADME, organism-based; details: in vivo
Outline: (§4)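 Rats dosed orally at 30 mg/kg, or 10 mg/kg for one analogue, in 1% Tween 80/2% HPMC/97% water with methanesulfonic acid, pH 2.2.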

[21] = Half life in rat at 10 mg/kg, po; assay type: ADME, organism-based; details: in vivo; outline: as §4
[22] = Ratio of fCmax in rat at 10 mg/kg, po to IC50 for rat TRPA1 expressed in tetracycline-inducible T-REx expression system transfected CHO cells by 45Ca2+ uptake assay
Outline: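 Rat oral PK dosed at 10 mg/kg in 1% Tween 80/2% HPMC/97% water/methanesulfonic acid pH 2.2. Unbound Cmax divided by rat TRPA1 45Ca2+ IC50.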

[23] = Tmax in rat at 10 mg/kg, po; assay type: ADME, organism-based; details: in vivo; outline: as §4
[24] = Cmax in rat at 10 mg/kg, po; assay type: ADME, organism-based; design: dose 10 mg/kg, route oral; details: in vivo; outline: as §3
[25] = tested on: Rattus norvegicus; experiment: fCmax in rat at 30 mg/kg, po; assay type: ADME, organism-based; details: in vivo; outline: as §4
[26] = Ratio of fCmax in rat at 30 mg/kg, po to IC50 for rat TRPA1 expressed in tetracycline-inducible T-REx expression system transfected CHO cells by 45Ca2+ uptake assay
[27] = AUC (infinity) in rat at 30 mg/kg, po; assay type: ADME, organism-based; design: dose 30 mg/kg, time infinity, route oral; details: in vivo; outline: as §3
[28] = Half life in rat at 30 mg/kg, po; assay type: ADME, organism-based; details: in vivo; outline: as §4
[29] = Tmax in rat at 30 mg/kg, po; assay type: ADME, organism-based; details: in vivo; outline: as §4
[30] = Cmax in rat at 30 mg/kg, po; assay type: ADME, organism-based; design: dose 30 mg/kg, route oral; details: in vivo; outline: as §3
[31] = tested on: Rattus norvegicus; experiment: Unbound clearance in rat at 0.5 mg/kg, iv as single dose; assay type: ADME, organism-based; details: in vivo; outline: as §2
[32] = Oral bioavailability in rat at 30 mg/kg; assay type: ADME, organism-based; details: in vivo; outline: as §4

T1 sequence (O75762 whole entry): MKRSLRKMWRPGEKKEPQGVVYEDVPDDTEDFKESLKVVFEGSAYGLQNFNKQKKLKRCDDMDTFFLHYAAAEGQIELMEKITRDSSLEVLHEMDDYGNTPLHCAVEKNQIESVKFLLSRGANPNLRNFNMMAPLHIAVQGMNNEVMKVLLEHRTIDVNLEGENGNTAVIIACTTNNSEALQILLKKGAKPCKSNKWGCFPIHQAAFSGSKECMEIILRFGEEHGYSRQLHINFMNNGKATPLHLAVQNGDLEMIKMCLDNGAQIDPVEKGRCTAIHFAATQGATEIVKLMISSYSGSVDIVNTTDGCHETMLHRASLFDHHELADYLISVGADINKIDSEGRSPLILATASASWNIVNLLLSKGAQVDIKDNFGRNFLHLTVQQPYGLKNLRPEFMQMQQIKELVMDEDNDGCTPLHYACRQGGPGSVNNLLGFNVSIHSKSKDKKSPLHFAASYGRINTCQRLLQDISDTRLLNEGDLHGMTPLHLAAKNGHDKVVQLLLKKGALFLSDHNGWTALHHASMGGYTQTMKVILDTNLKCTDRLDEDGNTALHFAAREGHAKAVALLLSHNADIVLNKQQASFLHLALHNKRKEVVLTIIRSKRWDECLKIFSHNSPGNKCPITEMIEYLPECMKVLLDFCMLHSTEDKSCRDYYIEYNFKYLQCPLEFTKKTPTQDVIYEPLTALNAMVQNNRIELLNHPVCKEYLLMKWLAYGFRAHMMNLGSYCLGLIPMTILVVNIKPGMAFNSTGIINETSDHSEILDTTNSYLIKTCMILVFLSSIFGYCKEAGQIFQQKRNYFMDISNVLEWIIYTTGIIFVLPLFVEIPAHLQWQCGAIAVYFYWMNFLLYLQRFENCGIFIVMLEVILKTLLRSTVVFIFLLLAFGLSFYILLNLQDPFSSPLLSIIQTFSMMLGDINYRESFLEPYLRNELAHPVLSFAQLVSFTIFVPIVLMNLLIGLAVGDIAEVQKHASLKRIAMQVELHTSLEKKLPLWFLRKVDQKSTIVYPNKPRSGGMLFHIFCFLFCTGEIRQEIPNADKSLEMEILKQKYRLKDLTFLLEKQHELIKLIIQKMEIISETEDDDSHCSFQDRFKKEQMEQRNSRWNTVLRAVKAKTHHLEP
T2 sequence (Q6RI86 whole entry): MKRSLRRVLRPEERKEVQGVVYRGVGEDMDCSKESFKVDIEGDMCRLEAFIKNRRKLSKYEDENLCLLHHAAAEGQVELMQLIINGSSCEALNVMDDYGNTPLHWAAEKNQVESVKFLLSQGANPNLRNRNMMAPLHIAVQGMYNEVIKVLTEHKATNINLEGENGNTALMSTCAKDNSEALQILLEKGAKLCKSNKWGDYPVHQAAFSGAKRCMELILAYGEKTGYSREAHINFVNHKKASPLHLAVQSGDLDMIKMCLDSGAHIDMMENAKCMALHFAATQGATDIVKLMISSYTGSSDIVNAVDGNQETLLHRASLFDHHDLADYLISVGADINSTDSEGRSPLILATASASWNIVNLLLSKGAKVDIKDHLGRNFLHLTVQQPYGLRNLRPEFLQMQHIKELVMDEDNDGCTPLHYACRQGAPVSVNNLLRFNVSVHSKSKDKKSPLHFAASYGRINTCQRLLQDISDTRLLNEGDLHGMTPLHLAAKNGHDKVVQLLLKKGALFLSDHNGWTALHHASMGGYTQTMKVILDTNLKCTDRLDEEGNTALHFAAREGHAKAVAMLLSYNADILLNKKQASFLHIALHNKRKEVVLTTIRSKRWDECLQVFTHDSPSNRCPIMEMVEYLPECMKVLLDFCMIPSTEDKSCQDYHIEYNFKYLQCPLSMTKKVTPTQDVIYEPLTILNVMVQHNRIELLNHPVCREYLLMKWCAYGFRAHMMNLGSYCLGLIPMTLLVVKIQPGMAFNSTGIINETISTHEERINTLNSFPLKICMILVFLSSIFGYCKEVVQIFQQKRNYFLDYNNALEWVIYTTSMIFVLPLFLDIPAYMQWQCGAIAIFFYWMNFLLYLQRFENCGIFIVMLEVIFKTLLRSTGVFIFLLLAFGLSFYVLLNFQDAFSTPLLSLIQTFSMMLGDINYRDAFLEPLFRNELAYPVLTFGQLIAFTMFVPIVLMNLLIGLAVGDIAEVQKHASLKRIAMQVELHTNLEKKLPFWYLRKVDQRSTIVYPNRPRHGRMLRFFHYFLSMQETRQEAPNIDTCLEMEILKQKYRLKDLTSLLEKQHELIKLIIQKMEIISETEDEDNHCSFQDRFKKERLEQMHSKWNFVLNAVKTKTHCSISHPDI
Chain of Transient receptor potential cation channel subfamily V member 1 (Q8NER1 whole entry): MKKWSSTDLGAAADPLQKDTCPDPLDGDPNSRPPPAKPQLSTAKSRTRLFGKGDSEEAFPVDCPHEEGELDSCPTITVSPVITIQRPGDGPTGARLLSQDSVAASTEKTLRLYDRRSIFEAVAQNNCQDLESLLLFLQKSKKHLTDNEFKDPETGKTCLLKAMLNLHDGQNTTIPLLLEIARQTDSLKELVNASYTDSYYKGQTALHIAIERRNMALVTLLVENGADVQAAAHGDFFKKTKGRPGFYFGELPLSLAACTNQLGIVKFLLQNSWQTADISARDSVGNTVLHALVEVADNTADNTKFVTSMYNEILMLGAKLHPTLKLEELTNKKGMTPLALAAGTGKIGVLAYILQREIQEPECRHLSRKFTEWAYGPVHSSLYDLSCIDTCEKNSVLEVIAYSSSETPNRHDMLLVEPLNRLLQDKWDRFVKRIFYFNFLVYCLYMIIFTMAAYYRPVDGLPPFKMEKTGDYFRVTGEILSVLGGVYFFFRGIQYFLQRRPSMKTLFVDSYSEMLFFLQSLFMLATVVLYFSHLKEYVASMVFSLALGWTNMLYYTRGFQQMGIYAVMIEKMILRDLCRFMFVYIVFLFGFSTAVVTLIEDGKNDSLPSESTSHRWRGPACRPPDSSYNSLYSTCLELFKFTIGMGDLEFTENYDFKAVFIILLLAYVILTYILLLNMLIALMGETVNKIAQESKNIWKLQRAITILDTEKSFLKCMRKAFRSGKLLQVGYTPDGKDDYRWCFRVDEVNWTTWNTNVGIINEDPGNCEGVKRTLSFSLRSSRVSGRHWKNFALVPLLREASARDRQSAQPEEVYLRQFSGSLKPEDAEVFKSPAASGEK

Compound	IC50 [1] [nM]	microsomal CLint [2] [µL/min/mg]	IC50 [5] [nM]	microsomal CLint [10] [µL/min/mg]	further results
Cc1cccc2c(=O)n(CC(=O)NCCc3ccccc3)cnc12	> 8330	–	–	–	–
Cc1cccc2c(=O)n(CC(=O)NCCc3ccc(OC(F)F)cc3)cnc12	685	> 399	142	194	EC50 [3]: > 25000 nM; IC50 [4]: > 20000 nM; IC50 [6]: 2620 nM; EC50 [7]: > 47000 nM; IC50 [8]: > 20000 nM; EC50 [9]: > 25000 nM; EC50 [11]: > 47000 nM; IC50 [12]: 6270 nM
Cc1cccc2c(=O)n(CC(=O)NCCc3ccc(Cl)cc3)cnc12	802	706	358	224	–
C/C(=C\c1nc(Cn2cnc3ncn(C)c3c2=O)no1)c1ccc(Cl)cc1	165	< 14	274	76	–
O=C(Cn1cnc2c(C(F)(F)F)cccc2c1=O)NCCc1ccc(Cl)cc1	286	> 399	306	397	–
Cc1cccc2ncn(CC(=O)NCCc3ccc(Cl)cc3)c(=O)c12	70	736	112	301	–
Cc1ccc2c(=O)n(CC(=O)NCCc3ccc(Cl)cc3)cnc2c1	> 4200	829	> 16700	144	–
O=c1c2cccnc2ncn1Cc1nc(CCc2ccc(Cl)cc2)no1	41	131	21	32	fraction unbound [13]: 0.144; Drug metabolism [14]: metabolite_detected; IC50 [6]: 120 nM; EC50 [7]: > 40000 nM; Drug metabolism [15]: metabolite_detected; clearance [16]: 98.3 mL/min/kg; half-life [17]: 0.3 h; Vd [18]: 2 L/kg; EC50 [11]: > 40000 nM; IC50 [12]: 376 nM
Cc1ccnc2ncn(Cc3nc(CCc4ccc(Cl)cc4)no3)c(=O)c12	16	> 399	35	340	–
Cc1ccc2ncn(CC(=O)NCCc3ccc(Cl)cc3)c(=O)c2c1	265	–	287	–	–
COc1ccccc1CCNC(=O)Cn1cnc2c(C)cccc2c1=O	> 16700	–	> 16700	–	–
Cn1cnc2ncn(Cc3noc(CCc4ccc(Cl)cc4)n3)c(=O)c21	211	44	136	19	–
N#Cc1cccc2c(=O)n(CC(=O)NCCc3ccc(Cl)cc3)cnc12	201	297	56	49	–
COc1cccc2c(=O)n(CC(=O)NCCc3ccc(Cl)cc3)cnc12	1460	455	2150	34	–
O=C(Cn1cnc2ncccc2c1=O)NCCc1ccc(Cl)cc1	1180	18	1170	< 14	–
C/C(=C\c1noc(Cn2cnc3ncn(C)c3c2=O)n1)c1ccc(Cl)cc1	71	< 14	75	< 14	AUC(0-inf) [19]: 117 µM·h; fraction unbound [13]: 0.033; fCmax [20]: 0.2 µM; half-life [21]: 10 h; Ratio [22]: 4; IC50 [6]: 55 nM; EC50 [7]: > 40000 nM; Tmax [23]: 2 h; EC50 [11]: > 40000 nM; IC50 [12]: 63 nM; Cmax [24]: 6.5 µM
O=c1c2cccnc2ncn1Cc1noc(CCc2ccc(Cl)cc2)n1	156	122	89	35	fCmax [25]: 1 µM; fraction unbound [13]: 0.093; Ratio [26]: 3; AUC(0-inf) [27]: 19.2 µM·h; half-life [28]: 4 h; IC50 [6]: 411 nM; EC50 [7]: > 40000 nM; clearance [16]: 36.7 mL/min/kg; half-life [17]: 0.4 h; Vd [18]: 1 L/kg; Tmax [29]: 0.5 h; EC50 [11]: > 40000 nM; Cmax [30]: 10.3 µM; CL free [31]: 400 mL/min/kg; IC50 [12]: 1580 nM; bioavailability [32]: 52%
O=C(Cn1cnc2c(F)cccc2c1=O)NCCc1ccc(Cl)cc1	1330	186	791	40	–
O=C(Cn1cnc2cnccc2c1=O)NCCc1ccc(Cl)cc1	1710	179	1080	14	–
COc1ccc(CCNC(=O)Cn2cnc3c(C)cccc3c2=O)cc1	–	–	1370	–	–
C/C(=C\c1nc(Cn2cnc3ncccc3c2=O)no1)c1ccc(Cl)cc1	–	–	–	–	fCmax [25]: 0.1 µM; fraction unbound [13]: 0.012; AUC(0-inf) [27]: 94.9 µM·h; half-life [28]: 5.1 h; half-life [17]: 4.2 h; Vd [18]: 1.4 L/kg; Tmax [29]: 2.7 h; Cmax [30]: 8 µM; bioavailability [32]: 32%
O=c1c2cccnc2ncn1Cc1nc(CC(F)c2ccc(Cl)cc2)no1 (racemic)	41	94	31	56	–
COc1cccc(CCNC(=O)Cn2cnc3c(C)cccc3c2=O)c1	> 16700	–	> 16700	–	–
O=C(Cn1cnc2ccccc2c1=O)NCCc1ccc(Cl)cc1	> 16700	104	–	31	–
